Measured values reported in ChEMBL document CHEMBL1153702, “Synthesis and cytotoxic activity of 2-methylimidazo[1,2-a]pyridine- and quinoline-substituted 2-aminopyrimidine derivatives” (Eur J Med Chem, 2010).
Active and inactive are the calls of the source. The rule behind the calls is not given here.

What was measured:
[1] = system: SK-LU-1; assay: Cell cycle arrest in human SK-LU-1 cells assessed as accumulation at G2/M phase after 24 hrs by flow cytometry; format: functional
[2] = system: SK-LU-1; assay: Cell cycle arrest in human SK-LU-1 cells assessed as accumulation at S phase after 24 hrs by flow cytometry; format: functional
[3] = system: SK-LU-1; assay: Cell cycle arrest in human SK-LU-1 cells assessed as accumulation at G1 phase after 24 hrs by flow cytometry; format: functional
[4] = system: SK-LU-1; assay: Cytotoxicity against human SK-LU-1 cells after 48 hrs by SRB assay; format: functional, cell-based; conditions: SK-LU-1, 48 h
How it was run: (§1)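 SRB protein-staining assay: 5–10 × 10^3 cells/well in RPMI-1640/10% FCS, allowed 24 h to attach, then 48 h with compound dissolved from DMSO stock; TCA fixation, 0.4% SRB staining, Tris-solubilized dye read at 515 nm. IC50 from dose-response curve by non-linear regression; mean ± SD of three independent experiments.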

[5] = system: MCF7; assay: Cytotoxicity against human MCF7 cells after 48 hrs by SRB assay; format: functional, cell-based; conditions: MCF7, 48 h; how it was run: as §1
[6] = system: U-251; assay: Cytotoxicity against human U251 cells at 50 uM after 48 hrs by SRB assay; format: functional; conditions: U-251, 48 h
How it was run: (§2)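 Cells in RPMI-1640 with 10% FCS at 37 °C, 5% CO2; 5–10 × 10^3 cells/well seeded 24 h, then exposed 48 h to 50 μM compound (DMSO stock; 5-fluorouracil at same concentration as positive control). TCA-fixed at 4 °C 1 h, stained with 0.4% SRB, dye solubilized in 10 mM Tris base, OD 515 nm; % growth inhibition, mean of three experiments in triplicate.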

[7] = system: PC-3; assay: Cytotoxicity against human PC3 cells at 50 uM after 48 hrs by SRB assay; format: functional; conditions: PC-3, 48 h; how it was run: as §2
[8] = system: K562; assay: Cytotoxicity against human K562 cells at 50 uM after 48 hrs by SRB assay; format: functional; conditions: for inhibition at 50 µM: K562, 48 h; how it was run: as §2
[9] = system: HCT-15; assay: Cytotoxicity against human HCT15 cells at 50 uM after 48 hrs by SRB assay; format: functional; conditions: for inhibition at 50 µM: HCT-15, 48 h; how it was run: as §2
[10] = system: MCF7; assay: Cytotoxicity against human MCF7 cells at 50 uM after 48 hrs by SRB assay; format: functional; conditions: MCF7, 48 h; how it was run: as §2
[11] = system: SK-LU-1; assay: Cytotoxicity against human SK-LU-1 cells at 50 uM after 48 hrs by SRB assay; format: functional; conditions: SK-LU-1, 48 h; how it was run: as §2
[12] = system: MCF7; assay: Cell cycle arrest in human MCF7 cells assessed as accumulation at G1 phase after 24 hrs by flow cytometry; format: functional
[13] = system: MCF7; assay: Cell cycle arrest in human MCF7 cells assessed as accumulation at S phase after 24 hrs by flow cytometry; format: functional
[14] = system: MCF7; assay: Cell cycle arrest in human MCF7 cells assessed as accumulation at G2/M phase after 24 hrs by flow cytometry; format: functional
[15] = system: SK-LU-1; assay: Induction of apoptosis in human SK-LU-1 cells assessed as apoptotic cells after 48 hrs using annexin-V-FITC/propidium iodide staining by flow cytometry; format: functional, cell-based
How it was run: (§3)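 2.5 × 10^5 cells per well attached 24 h, then treated 48 h with compound or DMSO vehicle at the highest concentration used. Adherent plus floating cells washed in PBS, resuspended in annexin-binding buffer, stained with annexin V-FITC and propidium iodide 10 min in the dark at room temperature; 10,000 events analysed by flow cytometry, quadrants scoring apoptotic versus late apoptotic/necrotic cells.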

[16] = system: SK-LU-1; assay: Induction of apoptosis in human SK-LU-1 cells assessed as necrotic cells after 48 hrs using annexin-V-FITC/propidium iodide staining by flow cytometry; format: functional, cell-based; how it was run: as §3
[17] = target: Cyclin-dependent kinase 1/cyclin B1 (Homo sapiens) (UniProt P06493+P14635); conditions: at 7 µM
Cyclin-dependent kinase 1/cyclin B1 (Homo sapiens), sequence (P06493 whole entry, looked up): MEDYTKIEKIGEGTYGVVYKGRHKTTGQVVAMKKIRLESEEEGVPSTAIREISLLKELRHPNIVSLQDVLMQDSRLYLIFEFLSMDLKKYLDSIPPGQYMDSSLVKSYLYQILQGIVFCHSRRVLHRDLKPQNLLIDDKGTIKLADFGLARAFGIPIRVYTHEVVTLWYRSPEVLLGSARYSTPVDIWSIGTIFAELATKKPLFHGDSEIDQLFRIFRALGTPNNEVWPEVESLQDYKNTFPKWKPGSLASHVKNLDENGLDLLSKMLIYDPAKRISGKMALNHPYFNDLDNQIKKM
Cyclin-dependent kinase 1/cyclin B1 (Homo sapiens), sequence (P14635 whole entry, looked up): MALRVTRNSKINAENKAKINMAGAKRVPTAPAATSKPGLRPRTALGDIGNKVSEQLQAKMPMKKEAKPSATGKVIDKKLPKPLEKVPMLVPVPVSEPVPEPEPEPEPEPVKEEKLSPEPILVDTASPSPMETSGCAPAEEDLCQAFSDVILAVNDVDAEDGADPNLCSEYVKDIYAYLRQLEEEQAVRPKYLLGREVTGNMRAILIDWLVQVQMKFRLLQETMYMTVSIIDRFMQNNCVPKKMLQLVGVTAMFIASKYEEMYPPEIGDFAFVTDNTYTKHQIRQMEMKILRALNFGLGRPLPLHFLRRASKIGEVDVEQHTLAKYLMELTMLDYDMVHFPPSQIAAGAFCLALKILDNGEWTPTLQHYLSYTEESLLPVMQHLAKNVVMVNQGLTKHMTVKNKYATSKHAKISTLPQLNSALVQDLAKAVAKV

`Cc1ccc(Nc2nccc(-c3c(C)nc4ccccn34)n2)cc1` gave an Activity [1] of 77.5%, an Activity [2] of 20.9% and an Activity [3] of 4.7%. The IC50 [4] was 19.7 nM, the IC50 [5] was 59 nM and the inhibition at 50 µM [6] was 100%. For the same molecule, the inhibition at 50 µM [7] was 94.2%, the inhibition at 50 µM [8] was 89.4% and the inhibition at 50 µM [9] was 95.2%. It also gave an inhibition at 50 µM [10] of 88.5%, an inhibition at 50 µM [11] of 100% and an Activity [12] of 60.8%. The Activity [13] was 25.3%, the Activity [14] was 14.7% and the Activity [15] was “Active”. The Activity [16] was “inactive” and the inhibition [17] was 59%.

Work on `Cn1cnc2c(NCc3ccccc3)nc(NCCO)nc21` [OLOMOUCINE] yielded an Activity [1] of 31.8%, an Activity [2] of 19.7% and an Activity [3] of 44.2%. The Activity [12] was 60.6%, the Activity [13] was 15.1% and the Activity [14] was 23.2%.

`FC(F)(F)c1ccc(Nc2nccc(-c3ccnc4ccccc34)n2)cc1` was tested, and the IC50 [4] was 1720 nM, the IC50 [5] was 1650 nM and the inhibition at 50 µM [6] was 91.8%. The inhibition at 50 µM [7] was 87.3%, the inhibition [8] was “inactive” and the inhibition at 50 µM [9] was 100%. For the same molecule, the inhibition at 50 µM [10] was 100% and the inhibition at 50 µM [11] was 100%.

For `Nc1nccc(-c2c(C(F)(F)F)nc3ccccn23)n1`, the IC50 [4] was 56500 nM, the IC50 [5] was 53700 nM and the inhibition at 50 µM [6] was 92.2%. For the same molecule, the inhibition at 50 µM [7] was 74%, the inhibition at 50 µM [8] was 56.3% and the inhibition at 50 µM [10] was 100%. For the same molecule, the inhibition at 50 µM [11] was 71%.

For `Cc1nc2ccccn2c1-c1ccnc(Nc2ccc(C(F)(F)F)cc2)n1`, the IC50 [4] was 34 nM, the IC50 [5] was 66 nM and the inhibition at 50 µM [6] was 85.6%. For the same molecule, the inhibition at 50 µM [7] was 64.5%, the inhibition at 50 µM [8] was 84.8% and the inhibition at 50 µM [9] was 88.6%. For the same molecule, the inhibition at 50 µM [10] was 83.4%, the inhibition at 50 µM [11] was 100% and the inhibition [17] was 60%.

`Cc1ccc(Nc2nccc(-c3c(C(F)(F)F)nc4ccccn34)n2)cc1` was tested, and the IC50 [4] was 175 nM, the IC50 [5] was 44 nM and the inhibition at 50 µM [6] was 100%. It also gave an inhibition at 50 µM [7] of 100%, an inhibition at 50 µM [8] of 100% and an inhibition at 50 µM [9] of 100%. The inhibition at 50 µM [10] was 100%, the inhibition at 50 µM [11] was 100% and the Activity [15] was “Active”. The Activity [16] was “inactive”.

`Cc1ccc(Nc2nccc(-c3cnc4ccccc4c3)n2)cc1` showed an IC50 [5] of 50000 nM, an inhibition at 50 µM [6] of 87.7% and an inhibition at 50 µM [7] of 59.5%. For the same molecule, the inhibition [8] was “inactive”, the inhibition at 50 µM [9] was 30.3% and the inhibition at 50 µM [10] was 100%. The inhibition at 50 µM [11] was 46.3% and the inhibition [17] was 73%.

Molecule `Nc1nccc(-c2cnc3ccccc3c2)n1` has an IC50 [4] greater than 50000 nM, an IC50 [5] greater than 50000 nM and an inhibition at 50 µM [6] of 38.5%. For the same molecule, the inhibition at 50 µM [7] was 31.9%, the inhibition [8] was “inactive” and the inhibition [9] was “inactive”. The inhibition at 50 µM [10] was 100% and the inhibition at 50 µM [11] was 59.3%.

In the case of `FC(F)(F)c1ccc(Nc2nccc(-c3c(C(F)(F)F)nc4ccccn34)n2)cc1`, the IC50 [4] is reported as 745 nM, the IC50 [5] is reported as 290 nM and the inhibition at 50 µM [6] is reported as 100%. For the same molecule, the inhibition at 50 µM [7] was 92%, the inhibition at 50 µM [8] was 94.2% and the inhibition at 50 µM [9] was 94.4%. It also gave an inhibition at 50 µM [10] of 100% and an inhibition at 50 µM [11] of 95%.

Work on `Cc1nc2ccccn2c1-c1ccnc(Nc2ccc(C=O)s2)n1` yielded an Activity [1] of 48%, an Activity [2] of 13.9% and an Activity [3] of 42.5%. It also gave an IC50 [4] of 1540 nM, an IC50 [5] of 4270 nM and an inhibition at 50 µM [6] of 57.8%. It also gave an inhibition at 50 µM [7] of 49.5%, an inhibition at 50 µM [8] of 88.1% and an inhibition at 50 µM [9] of 85.4%. The inhibition at 50 µM [10] was 75.9%, the inhibition at 50 µM [11] was 100% and the Activity [12] was 54.5%. The Activity [13] was 15.7%, the Activity [14] was 22.2% and the Activity [15] was “Active”. For the same molecule, the Activity [16] was “inactive” and the inhibition [17] was 52%.

In the case of `Nc1nccc(-c2ccnc3ccccc23)n1`, the IC50 [4] is reported as greater than 50000 nM, the IC50 [5] is reported as 40200 nM and the inhibition at 50 µM [6] is reported as 100%. For the same molecule, the inhibition at 50 µM [7] was 77.4%, the inhibition at 50 µM [8] was 9.4% and the inhibition [9] was “inactive”. For the same molecule, the inhibition at 50 µM [10] was 100% and the inhibition at 50 µM [11] was 78.2%.

In the case of `FC(F)(F)c1ccc(Nc2nccc(-c3cnc4ccccc4c3)n2)cc1`, the IC50 [5] is reported as greater than 50000 nM, the inhibition at 50 µM [6] is reported as 49.8% and the inhibition at 50 µM [7] is reported as 22.9%. For the same molecule, the inhibition [8] was “inactive”, the inhibition at 50 µM [9] was 24% and the inhibition at 50 µM [10] was 80.9%. For the same molecule, the inhibition at 50 µM [11] was 35.4%.

`O=c1[nH]cc(F)c(=O)[nH]1` [FLUOROURACIL] gave an inhibition at 50 µM [6] of 64.2%, an inhibition at 50 µM [7] of 45.4% and an inhibition at 50 µM [8] of 73.7%. The inhibition at 50 µM [9] was 71.3%, the inhibition at 50 µM [10] was 65.1% and the inhibition at 50 µM [11] was 70.5%.

`Cc1ccc(Nc2nccc(-c3ccnc4ccccc34)n2)cc1` showed an Activity [1] of 74%, an Activity [2] of 22% and an Activity [3] of 8.1%. It also gave an IC50 [4] of 1400 nM, an IC50 [5] of 600 nM and an inhibition at 50 µM [6] of 100%. For the same molecule, the inhibition at 50 µM [7] was 100%, the inhibition at 50 µM [8] was 50.9% and the inhibition at 50 µM [9] was 100%. For the same molecule, the inhibition at 50 µM [10] was 100%, the inhibition at 50 µM [11] was 100% and the Activity [12] was 18.7%. The Activity [13] was 15.1%, the Activity [14] was 64.7% and the Activity [15] was “Active”. For the same molecule, the Activity [16] was “inactive” and the inhibition [17] was 75%.
